Counter-ions that a name gives are not always drawn. Where a SMILES comes first, the peptide text is derived from it. [ ]: non-standard residue; d: D form. Hyp = O=C(O)[C@@H]1C[C@@H](O)CN1
Experiments:
[1] = system: platelet aggregation induced by ADP; details: read-out: IC50 of antiplatelet activity induced by ADP; cited from earlier work
bleeding time = test: Tail bleeding assay; assay type: in vivo, ICR mice; details: mice, n = 10; for Bleeding time (BT): 100 μmol/kg b.w. oral, tail cut 3 mm, saline 37 °C, maximum 900 s; for Effect on bleeding time (BT) (in words): doses of 300 and 400 μmol/kg b.w. oral
thymus and spleen = test: Thymus index and spleen index; assay type: in vivo, ICR mice; details: oral administration at doses of 300 or 450 μmol/kg b.w.; mice
Method in brief: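 The same orally dosed ICR mice (300 or 450 μmol/kg b.w. peptide, saline vehicle) were weighed and sacrificed after the tail-bleeding test. Thymus and spleen were excised, washed in PBS, blotted and weighed. Indices were computed as organ weight / body weight (mg/g). Gross appearance of the organs was checked for atrophy, hyperplasia or swelling.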

[2] = system: platelet aggregation induced by ADP; test: Inhibition of ADP-induced platelet aggregation in vitro; assay type: cell-based, rat; details: data not shown
Method in brief: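 Rat aortic blood was anticoagulated with sodium citrate (1:9, v/v) and spun at 50 × g for 10 min to give PRP. A further 750 × g, 10 min spin gave PPP, used to dilute PRP to 2–3 × 10^8. PRP was preincubated with buffer or peptide for 5 min at 37 °C, then ADP (0.1 mM) was added. Aggregation at 5 min was read on an aggregometer. Inhibition % was calculated versus the buffer control, and IC50 was derived by curve fitting.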

[3] = system: human platelet aggregation; details: at 1 mg/mL; cited from earlier work

For SSGE, the IC50 [1] is listed as 480 µM.
In the case of CC(=O)Oc1ccccc1C(=O)O [aspirin, Aspirin, reference compound], the “Bleeding time (BT)” value (bleeding time) is reported as 5.345 min.
In the case of COC(=O)[C@H](c1ccccc1Cl)N1CCc2sccc2C1 [clopidogrel, clopidogrel hydrogen sulfate, reference compound], the “Bleeding time (BT)” value (bleeding time) is reported as over 15 min.
In the case of N[C@@H](CC(=O)O)C(=O)N[C@@H](CCC(=O)O)C(=O)NCC(=O)N1CCC[C@H]1C(=O)O [DEGP, Asp-Glu-Gly-Pro] (H-DEGP-OH), the “Effect on bleeding time (BT) (in words)” value (bleeding time) is reported as “no significant increase in BT” and the “Acute toxicological effects (in words)” value (thymus and spleen) is reported as “no acute toxicological effects”.
In the case of VFPQ, the “Activity against ADP-induced platelet aggregation (in words)” value [2] is reported as “poor activities”.
In the case of LTFPRIVFVLG, the “Inhibition of platelet aggregation” value [3] is given as 76.69%.
For O=C(O)CC[C@H](NC(=O)CNC(=O)[C@@H]1C[C@@H](O)CN1)C(=O)N[C@@H](Cc1ccccc1)C(=O)NCC(=O)O [OGEFG, Hyp-Gly-Glu-Phe-Gly] (H-[Hyp]GEFG-OH), the “Effect on bleeding time (BT) (in words)” value (bleeding time) was “no significant increase in BT” and the “Acute toxicological effects (in words)” value (thymus and spleen) was “no acute toxicological effects”.
